Assay results published in ChEMBL document CHEMBL4052620, “Design and synthesis of sulfonamide-substituted diphenylpyrimidines (SFA-DPPYs) as potent Bruton's tyrosine kinase (BTK) inhibitors with improved activity toward B-cell lymphoblastic leukemia” (Eur J Med Chem, 2017).
Active and inactive are the calls of the source. The calls are words filed in the database; no cut-off is given here.

What was measured:
Ramos [1] = assay: Antiproliferative activity against human Ramos cells over expressing BTK after 48 hrs by CCK-8 assay; assay type: functional, cell-based
How it was run: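 Cells seeded at 3,000–5,000 per well in RPMI1640 with 10% FBS, held one day at 37 °C and 5% CO₂, then exposed to compound for 48 h. Concentrations ran 1.25 to 40 µM, five replicates per concentration. Read-out is CCK-8 absorbance at 450 nm. IC50 comes from five-point dose-response curves, as the mean of at least three separate experiments.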

[2] = biological target: Tyrosine-protein kinase BTK (Homo sapiens, UniProt Q06187); assay: Inhibition of human recombinant full-length N-terminal His-tagged BTK expressed in baculovirus infected Sf9 insect cells after 60 mins by ADP-Glo kinase assay
Raji = assay: Antiproliferative activity against human Raji cells over expressing BTK after 48 hrs by CCK-8 assay; assay type: functional, cell-based
How it was run: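 Cells seeded at 3,000–5,000 per well in RPMI1640 with 10% FBS, held one day at 37 °C and 5% CO₂, then exposed to compound for 48 h. Read-out is CCK-8 absorbance at 450 nm. IC50 comes from five-point dose-response curves, as the mean of at least three separate experiments.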

Ramos [3] = assay: Induction of apoptosis in human Ramos cells assessed as late apoptotic cells at 5 uM after 48 hrs by annexin V-FITC/propidium iodide staining-based flow cytometric analysis relative to control; assay type: functional
Ramos [4] = assay: Induction of apoptosis in human Ramos cells assessed as early apoptotic cells at 1 uM after 48 hrs by annexin V-FITC/propidium iodide staining-based flow cytometric analysis relative to control; assay type: functional
Ramos [5] = assay: Induction of apoptosis in human Ramos cells assessed as necrotic cells at 5 uM after 48 hrs by annexin V-FITC/propidium iodide staining-based flow cytometric analysis (reference value: 0.2%); assay type: functional
Ramos [6] = assay: Induction of apoptosis in human Ramos cells assessed as early apoptotic cells at 5 uM after 48 hrs by annexin V-FITC/propidium iodide staining-based flow cytometric analysis relative to control; assay type: functional
Ramos [7] = assay: Induction of apoptosis in human Ramos cells assessed as necrotic cells at 1 uM after 48 hrs by annexin V-FITC/propidium iodide staining-based flow cytometric analysis (reference value: 0.2%); assay type: functional
Ramos [8] = assay: Induction of apoptosis in human Ramos cells assessed as viable cells at 1 uM after 48 hrs by annexin V-FITC/propidium iodide staining-based flow cytometric analysis relative to control; assay type: functional; details: read-out: Activity
Ramos [9] = assay: Antiproliferative activity against human Ramos cells over expressing BTK at 10 uM after 72 hrs by CCK-8 assay; assay type: functional, cell-based
How it was run: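 Ramos cells in RPMI-1640 with 10% FBS at 37 °C and 5% CO₂ were treated at 5, 10 or 20 µM for 24, 48 and 72 h. Viability was read by CCK-8 against an untreated control.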

Ramos [10] = assay: Induction of apoptosis in human Ramos cells assessed as late apoptotic cells at 1 uM after 48 hrs by annexin V-FITC/propidium iodide staining-based flow cytometric analysis relative to control; assay type: functional
PBMC [11] = assay: Cytotoxicity against human PBMC at 5 to 10 uM after 24 hrs by acridine orange/propidium iodide staining-based fluorescent microscopic analysis; assay type: cell-based
How it was run: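 PBMC were isolated from venous blood of a healthy adult on Lymphoprep (density 1.077 g/ml), washed in PBS and seeded at about 2.5 × 10⁵ cells/well. Cells were treated at 5, 10 or 20 µM, five replicates, for 24 h at 37 °C in RPMI1640 with 10% FBS. Staining was AO/PI, 1.0 µg/mL each, for 10 min at room temperature. Live cells were counted under a fluorescence microscope with a counting chamber.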

Ramos [12] = assay: Induction of apoptosis in human Ramos cells assessed as viable cells at 5 uM after 48 hrs by annexin V-FITC/propidium iodide staining-based flow cytometric analysis relative to control; assay type: functional; details: read-out: Activity
Ramos [13] = assay: Induction of apoptosis in human Ramos cells assessed as early apoptotic cells at 10 uM after 48 hrs by annexin V-FITC/propidium iodide staining-based flow cytometric analysis relative to control; assay type: functional
How it was run: (§1)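 Ramos cells at 3 to 5 × 10⁵ cells/well were exposed for 48 h in medium with 5% FBS, with DMSO as solvent control. Cells were then fixed in ethanol at 4 °C, stained with Annexin V-FITC/propidium iodide and analysed by flow cytometry. One representative experiment is shown.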

Ramos [14] = assay: Induction of apoptosis in human Ramos cells assessed as viable cells at 10 uM after 48 hrs by annexin V-FITC/propidium iodide staining-based flow cytometric analysis relative to control; assay type: functional; details: read-out: Activity; how it was run: as §1
Ramos [15] = assay: Induction of apoptosis in human Ramos cells assessed as late apoptotic cells at 10 uM after 48 hrs by annexin V-FITC/propidium iodide staining-based flow cytometric analysis relative to control; assay type: functional; how it was run: as §1
PBMC [16] = assay: Cytotoxicity against human PBMC at 5 to 10 uM after 24 hrs by acridine orange/propidium iodide staining-based fluorescent microscopic analysis relative to control; assay type: cell-based
How it was run: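 PBMC isolated on Lymphoprep (density 1.077 g/ml) from venous blood of one healthy adult, seeded about 2.5 × 10⁵ cells/well in RPMI1640 with 10% FBS. Treated at 5, 10 or 20 µM for 24 h at 37 °C, 5% CO₂, five replicates per concentration. Stained with AO/PI (1.0 µg/mL each, in PBS) for 10 min at room temperature. Live cells counted by fluorescence microscopy and counting chamber.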

Ramos [17] = assay: Induction of apoptosis in human Ramos cells assessed as necrotic cells at 10 uM after 48 hrs by annexin V-FITC/propidium iodide staining-based flow cytometric analysis (reference value: 0.2%); assay type: functional; how it was run: as §1

Chain of Tyrosine-protein kinase BTK (Q06187 whole entry): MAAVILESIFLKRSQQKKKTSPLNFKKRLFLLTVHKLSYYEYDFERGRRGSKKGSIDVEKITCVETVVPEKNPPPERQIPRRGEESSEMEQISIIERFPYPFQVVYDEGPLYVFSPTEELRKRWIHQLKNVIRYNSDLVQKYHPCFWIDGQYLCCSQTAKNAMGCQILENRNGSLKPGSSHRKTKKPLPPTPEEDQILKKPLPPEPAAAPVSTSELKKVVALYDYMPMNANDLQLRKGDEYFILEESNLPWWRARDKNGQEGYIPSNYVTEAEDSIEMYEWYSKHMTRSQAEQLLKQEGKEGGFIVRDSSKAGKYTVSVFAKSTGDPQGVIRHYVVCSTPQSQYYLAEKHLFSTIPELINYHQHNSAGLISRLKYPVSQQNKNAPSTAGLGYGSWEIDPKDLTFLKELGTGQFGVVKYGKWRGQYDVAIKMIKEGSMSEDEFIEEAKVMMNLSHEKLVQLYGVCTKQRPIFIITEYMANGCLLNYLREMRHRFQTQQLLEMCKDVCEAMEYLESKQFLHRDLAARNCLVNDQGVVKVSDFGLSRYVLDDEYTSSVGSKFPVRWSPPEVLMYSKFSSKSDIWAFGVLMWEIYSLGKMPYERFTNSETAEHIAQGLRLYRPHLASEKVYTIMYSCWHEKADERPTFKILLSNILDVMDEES

Row | SMILES | IC50 (Ramos [1]) | IC50 [2] | IC50 (Raji) | also measured
1 | C=CC(=O)Nc1cccc(Nc2nc(Nc3ccc(NS(=O)(=O)c4ccc(OC)cc4)cc3)ncc2Cl)c1 | 18.8 µM | 0.00914 µM | 15.5 µM | 
2 | C=CC(=O)Nc1cccc(Nc2nc(Nc3ccc(NS(=O)(=O)c4ccc(C)cc4)c(C)c3)ncc2[N+](=O)[O-])c1 | 38 µM | 0.0486 µM | 14.2 µM | 
3 | C=CC(=O)Nc1cccc(Nc2nc(Nc3ccc(NS(=O)(=O)c4ccc(F)cc4)c(OC)c3)ncc2Cl)c1 | 6.49 µM | 0.00118 µM | 13.2 µM | Activity (Ramos [3]): 54.6%; Activity (Ramos [4]): 23.3%; Activity (Ramos [5]): 13.2%; Activity (Ramos [6]): 7.2%; Activity (Ramos [7]): 17%; viability at 1 µM (Ramos [8]): 55.4%; Activity (Ramos [9]): Active; Activity (Ramos [10]): 4.3%; Activity (PBMC [11]): Non-Toxic; viability at 5 µM (Ramos [12]): 25%
4 | C=CC(=O)N1CCC[C@@H](n2nc(-c3ccc(Oc4ccccc4)cc3)c3c(N)ncnc32)C1 [IBRUTINIB] | 5.88 µM |  |  | Activity (Ramos [13]): 37.6%; viability at 10 µM (Ramos [14]): 40.2%; Activity (Ramos [15]): 7.5%; Activity (PBMC [16]): 50%; Activity (Ramos [17]): 14.7%
5 | C=CC(=O)Nc1cccc(Nc2nc(Nc3ccc(NS(=O)(=O)c4ccc(C)cc4)cc3)ncc2Cl)c1 | > 40 µM | 0.0585 µM | 17.4 µM | 
6 | C=CC(=O)Nc1cccc(Nc2nc(Nc3ccc(NS(=O)(=O)c4ccc(F)cc4)c(C)c3)ncc2Cl)c1 | 6.44 µM | 0.0786 µM | 10.5 µM | 
7 | C=CC(=O)Nc1cccc(Nc2nc(Nc3ccc(NS(=O)(=O)c4ccc(F)cc4)c(C)c3)ncc2[N+](=O)[O-])c1 | > 40 µM | 0.0854 µM | 22.4 µM | 
8 | C=CC(=O)Nc1cccc(Oc2nc(Nc3ccc(NS(=O)(=O)c4ccc(OC)cc4)cc3)ncc2Cl)c1 | > 40 µM | 0.00042 µM | 40.9 µM | 
9 | C=CC(=O)Nc1cccc(Nc2nc(Nc3ccc(OCCOC)cc3)ncc2F)c1 [SPEBRUTINIB] | 18.8 µM |  |  | Activity (Ramos [13]): 27.7%; viability at 10 µM (Ramos [14]): 50.9%; Activity (Ramos [15]): 5.9%; Activity (Ramos [17]): 15.6%

Further lines, with some results ahead:

Row | IC50 (Ramos [1]) | IC50 [2] | IC50 (Raji) | SMILES | also measured
10 | 7.23 µM | 0.00105 µM | 18.7 µM | C=CC(=O)Nc1cccc(Oc2nc(Nc3ccc(NS(=O)(=O)c4ccc(C)cc4)c(C)c3)ncc2Cl)c1 | 
11 | > 40 µM | 0.0238 µM | 18.7 µM | C=CC(=O)Nc1cccc(Nc2nc(Nc3ccc(NS(=O)(=O)c4ccc(OC)cc4)cc3)ncc2[N+](=O)[O-])c1 | 
12 | > 40 µM | 0.00092 µM | 36.9 µM | C=CC(=O)Nc1cccc(Nc2nc(Nc3ccc(NS(=O)(=O)c4ccc(OC)cc4)cc3)ncc2F)c1 | 
13 | > 40 µM | > 0.1 µM | 34.1 µM | C=CC(=O)Nc1cccc(Nc2nc(Nc3ccc(NS(=O)(=O)c4ccc(C)cc4)c(OC)c3)ncc2[N+](=O)[O-])c1 | 
